# Screening results (PubChem BioAssay)
# Only some compounds are listed: those with a hit (about 4% of all), similar ones and a draw of the others.
# H9c2 protect: myocardial damage modulation in H9c2 cells. H9c2 cardiomyocytes, H2O2 injury protection, ATPLite, 2 h. protection from H2O2 cell death, % at 20 µM. 360,000 compounds, 0.63% hits. AID 588492;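 active means compounds giving at least 50% protection of heart cells from peroxide-induced death in the single-dose screen, raw or plate-pattern-corrected value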;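 further: 0% = DMSO wells with peroxide and 100% = DMSO wells without peroxide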
# FAS-TE inh: FAS thioesterase (human) inhibition; P49327; recombinant FAS-TE, OMFH fluorogenic substrate, fluorescence endpoint; inhibition, % at 15 µM; 360,000 compounds, 0.67% hits;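 active means compounds whose normalised, plate-corrected inhibition of enzyme fluorescence in the single-dose primary screen is 50% or more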;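 further: 0% = DMSO with enzyme and 100% = substrate without enzyme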
# NR3A LBD binder: NR3A (human) ligand-binding domain modulation; NR3A LBD differential scanning fluorimetry, Tm shift; 0% = protein alone, 100% = glycine-bound protein; Tm shift relative to glycine control, % at 25 µM; 340,000 compounds, 2.5% hits; AID 1259313;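 active means melting temperature shift of at least 10% of the positive control shift, at one fixed dose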
# Arr AP2 block: human beta-arrestin and AP2 interaction inhibition; FITC-arrestin peptide / GST-AP2 beads, flow cytometry; AP2 beta2 appendage carries R879A mutation; inhibition, % at 10 µM; 340,000 compounds, 0.31% hits;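 active means inhibition above a set limit, near 3 SD of compounds lacking own fluorescence, cut at about 54% in these data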;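 further: plate controls were DMSO wells for no effect and 5 µM unlabelled arrestin peptide for full effect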
#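 Test system: GST-tagged AP2 beta2-adaptin appendage (R879A) on 4 µm glutathione beads; also added: fluorescein-tagged arrestin peptide at 50 nM final; timing: 12 min plus 1 h, RT; signal: flow cytometry, FL1 (488/535 nm); read-out: percent drop in bead-associated FITC signal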
# SENP1 inh: SENP1 (human) catalytic domain inhibition; Q9P0U3; recombinant SENP1 catalytic domain, CyPet-SUMO1-YPet FRET cleavage; inhibition, % at 10 µM; 360,000 compounds, 0.21% hits; AID 624204;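 active means inhibition at least 30% at 10 µM, raw YFP signal under a set limit, fluorescence ratio 0.5 to 1.5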;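 further: 0% = enzyme with DMSO and 100% = no enzyme wells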
#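 Material – human SENP1 catalytic domain · Input – SENP1 enzyme, 20 pM final · Compound dosing – single concentration of 10 µM compound, 0.5% DMSO final · Timing – enzyme reaction for 50 min at room temperature, dark · Measured by – FRET fluorescence in CFP and YFP emission channels · Control set – no-enzyme wells low, DMSO-plus-enzyme wells high control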
# hiPSC survival: hiPSC single-cell survival enhancement. AID 602274. 360,000 compounds, 0.044% hits. ATPlite luminescence; 100% = ROCK inhibitor wells, 0% = DMSO. survival enhancement, % at 20 µM; in the data active means survival enhancement above about 18%;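 further: cells exposed to compounds for 16 hours before the ATP read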
# * hit, by the source's call; / = no result shown.
SMILES,H9c2 protect,FAS-TE inh,NR3A LBD binder,Arr AP2 block,SENP1 inh,hiPSC survival
Cc1nn(-c2ccccc2)c(C)c1-c1cc(C(=O)N/N=C/c2ccc(O)cc2)[nH]n1,56*,-2,8,18,-2,1
COc1ccc(/C=N/Nc2nc(Nc3ccccc3)nc(N3CCCC3)n2)cc1[N+](=O)[O-],1,6,26*,-27,2,6
CCOC(=O)c1c(NC(=O)c2cccs2)sc(C)c1CC,-21,32,-9,11,-5,2
CCOC(=O)C1=C(COC(=O)CSc2ccc(Br)cc2)NC(=O)NC1C (configuration not stated),-3,2,-4,-6,3,0
CCCCCCCCCCCC1N=C(N)NC(CCCO)=C1C(=O)OC (configuration not stated),-22,-147,0,36,-4,-1
S=C(NCCCc1ccccc1)Nc1ccccc1Cl,-8,35,18*,-6,0,0
N#CCC(=O)Nc1ccc(C(=O)OCC(=O)Nc2ccccc2Sc2ccccc2)cc1,-12,23,16*,31,-13,-1
COC(=O)/C(C#N)=C/c1c[nH]c2ccccc12,-1,-16,-5,3,-36,2
COCOCCn1cc(CN2CCS(=O)(=O)N(Cc3ccc(-c4ccc(Cl)c(Cl)c4)cc3)C(C(C)C)C2=O)nn1 (configuration not stated),-25,20,/,/,1,2
COCCCNC(=O)C[C@@H]1C[C@@]2(C(=O)OC)CC(C)(C)CC=C2N(Cc2ccccc2)C1=O,/,/,/,/,-5,/
CNC(=S)SCCOc1ccccc1C,-6,4,15*,-1,5,-2
Oc1ccc2oc3c(c2c1/C=N/n1cnnc1)CCCC3,60*,-60,-2,0,8,-2
O=C(COc1ccc([N+](=O)[O-])cc1)NNC(=O)Nc1ccc([N+](=O)[O-])cc1,-12,48,-1,1,0,0
COc1ccc(-c2nc(SCC(=O)Nc3cc(C)on3)n[nH]2)cc1,9,-8,10*,10,0,3
COc1cc(/C=C2\SC(N)=NC2=O)ccc1OCC(=O)Nc1ccccc1C,54*,-12,5,-3,-13,0
Cc1cc(C)nc(SCc2ccc(C(=O)N/N=C/c3ccccn3)cc2)n1,69*,1,-3,6,-6,0
NC(=O)c1ncc(C(F)(F)F)cc1Oc1cccc(F)c1,9,-2,4,17,2,0
O=C(Nc1cc(Cl)cc2c1-c1ccc(Cl)cc1C2O)C(Cl)Cl (configuration not stated),-15,-6,3,8,4,0
COc1cccc(Nc2nc3ccccc3n3cnnc23)c1,86*,2,5,10,-12,0
Cc1ccccc1-c1nc(-c2ccc(NC(=O)c3ccc(Br)o3)cc2)no1,-5,31,29*,18,2,-3
CCOC(=O)c1cc2occc2n1Cc1ccc(F)cc1,8,24,15*,10,-2,-2
CCCNC(=O)c1c(N)n(-c2cccc(OC)c2)c2nc3ccccc3nc12,55*,19,-10,4,-31,0
O=C(COc1ccc(Br)cc1)N1CCc2ccccc21,-5,20,12*,24,1,0
COc1ccc(C(=O)C(C)OC(=O)C2CC3CCCC(C2)C3=O)cc1 (configuration not stated),-6,-7,/,/,0,9
CC(=O)C1=C(NC(=O)c2ccccc2F)C[C@@H]2[C@H]1C2(C)C,-5,12,14*,-10,0,-3
SMILES,H9c2 protect,FAS-TE inh,NR3A LBD binder,Arr AP2 block,SENP1 inh,hiPSC survival
Cc1ccc(C(O)c2ncc(-c3ccc(Cl)cc3)[nH]2)cc1F (configuration not stated),-8,9,/,/,-1,0
CSc1ccc(/C=N/NC(=O)c2cccs2)cc1,-11,-1,13*,-1,1,0
COc1ccc(C(=O)Nc2ccc(-c3cn4ccsc4n3)cc2)cc1S(=O)(=O)N1CCOCC1,-8,11,27*,-13,3,2
COc1ccc(/C=N/NC(=O)c2ccc(O)cc2)cc1CN1CCCc2ccccc21,7,2,27*,-34,-6,2
Brc1ccc(C2Nc3cccc4cccc(c34)N2)o1,-6,25,4,54*,-4,-1
COc1cccc(C(O)c2ncc(-c3cccc4ccccc34)[nH]2)c1 (configuration not stated),-1,2,/,/,0,-2
Cc1cc(C)c(C(N)=O)c(SCC(=O)c2cc(C)n(-c3cc(C)on3)c2C)n1,-12,-5,0,25,-2,0
O=C(C1=C[C@@H]2[C@H]3C(=O)N(c4cccc(Cl)c4)C(=O)[C@H]3[C@@H](C(=O)c3ccc(Cl)cc3)N2C=C1)c1ccccc1,2,35,14*,-10,-24,2
COc1ccc(NC(=O)C(c2ccncc2)n2c(=O)c(-c3ccccc3)nc3ccccc32)cc1 (configuration not stated),/,/,/,/,-10,/
Cc1n[nH]c(=S)n1/N=C/c1ccccc1OCc1ccc(Cl)cc1Cl,-15,-6,16*,-2,2,-1
CCCCNc1c(-c2cccc(OC)c2)nc2nc(C)cc(C)n12,/,-6,/,/,-2,0
Cc1cc(C)c2nc(NCc3ccccc3O)sc2c1,-10,17,27*,-6,2,0
Cn1c(=O)n(C)c2cc(NC(=O)c3ccc(F)cc3)c(Br)cc21,4,-2,0,1,0,0
O=C(COc1ccc(/C=N/NC(=O)c2ccccc2O)cc1)Nc1ccc([N+](=O)[O-])cc1,8,1,37*,-2,5,0
Cc1ccc(NC(=S)NC(=O)c2ccc(F)cc2)cc1S(=O)(=O)Nc1cccc(Cl)c1,-19,37,13*,36,1,0
CC(=NNc1ccc2ccccc2n1)c1ccccc1O,-16,26,24*,-2,4,-1
NC(Cc1ccccc1)c1csc(NC(=O)c2cccc(OC(F)(F)F)c2)n1 (configuration not stated),-20,-13,/,/,-3,-3
COC(=O)C1(C)CCCC2(C)C3CCC(C(C)C)C(CO)C3C(CO)CC12 (configuration not stated),31,9,/,/,1,0
CC(=O)c1ccc(NC(=O)c2cccs2)cc1,-9,-9,-21,0,3,0
